According to ChEMBL document CHEMBL4184332, “Discovery of Novel Nonsteroidal Anti-Inflammatory Drugs and Carbonic Anhydrase Inhibitors Hybrids (NSAIDs-CAIs) for the Management of Rheumatoid Arthritis” (J Med Chem, 2018):
pKi: −log10 of the molar value. Active and inactive are the calls of the source.

Experiments:
Rattus norvegicus [1] = test: Antiarthritic activity in CFA-induced Sprague-Dawley rat rheumatoid arthritis model assessed as increase in tolerated weight on ipsilateral paw at 6.2 mg/kg, po measured at 15 mins by paw pressure test; format: functional, organism-based
Outline: (§1)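 Rats: Sprague Dawley, 200-250 g, given 50 μl CFA intra-articularly into the tibiotarsal joint; controls got saline. On day 14, compounds in 1% CMC were given orally. An analgesimeter applied increasing pressure to the dorsal hind paw with a blunt conical probe until vocalization or withdrawal, read in grams, cut-off 120 g. Rats below 40 g or above 75 g before dosing were excluded. Values are mean (S.E.M.) of 8 rats from 2 experiments.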

Rattus norvegicus [2] = test: Antiarthritic activity in CFA-induced Sprague-Dawley rat rheumatoid arthritis model assessed as decrease in difference between weight burden on contralateral and ipsilateral paw at 6.2 mg/kg, po measured up to 75 mins by incapacitance test; format: functional, organism-based
Rattus norvegicus [3] = test: Antiarthritic activity in CFA-induced Sprague-Dawley rat rheumatoid arthritis model assessed as increase in tolerated weight on ipsilateral paw at 5.8 mg/kg, po measured at 15 mins by paw pressure test; format: functional, organism-based; outline: as §1
Rattus norvegicus [4] = test: Antiarthritic activity in CFA-induced Sprague-Dawley rat rheumatoid arthritis model assessed as decrease in difference between weight burden on contralateral and ipsilateral paw at 5.8 mg/kg, po measured up to 75 mins by incapacitance test; format: functional, organism-based
Carbonic anhydrase 1 [5] = target: T1, Carbonic anhydrase 1 (Homo sapiens, UniProt P00915); test: Inhibition of recombinant human carbonic anhydrase-1 incubated for 15 mins by stopped-flow CO2 hydrase assay
Target sequence in this assay (P00915 whole entry): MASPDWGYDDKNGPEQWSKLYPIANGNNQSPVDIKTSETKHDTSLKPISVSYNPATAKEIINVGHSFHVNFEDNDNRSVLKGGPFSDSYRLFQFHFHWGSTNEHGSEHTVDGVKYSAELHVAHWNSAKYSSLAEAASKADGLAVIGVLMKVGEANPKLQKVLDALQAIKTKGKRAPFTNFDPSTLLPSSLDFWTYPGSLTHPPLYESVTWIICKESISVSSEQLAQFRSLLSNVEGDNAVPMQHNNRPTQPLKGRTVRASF

Carbonic anhydrase 2 [6] = target: T2, Carbonic anhydrase 2 (Homo sapiens, UniProt P00918); test: Inhibition of recombinant human carbonic anhydrase-2 incubated for 15 mins by stopped-flow CO2 hydrase assay
Carbonic anhydrase 4 = Carbonic anhydrase 4 (Homo sapiens, UniProt P22748); test: Inhibition of recombinant human carbonic anhydrase-4 incubated for 15 mins by stopped-flow CO2 hydrase assay
Carbonic anhydrase 9 = Carbonic anhydrase 9 (Homo sapiens, UniProt Q16790); test: Inhibition of recombinant human carbonic anhydrase-9 catalytic domain incubated for 15 mins by stopped-flow CO2 hydrase assay
Carbonic anhydrase 12 = Carbonic anhydrase 12 (Homo sapiens, UniProt O43570); test: Inhibition of recombinant human carbonic anhydrase-12 incubated for 15 mins by stopped-flow CO2 hydrase assay
Rattus norvegicus [7] = test: Antiarthritic activity in po dosed CFA-induced Sprague-Dawley rat rheumatoid arthritis model assessed as increase in tolerated weight on ipsilateral paw measured up to 60 mins by paw pressure test; format: functional, organism-based; outline: as §1
Rattus norvegicus [8] = test: Antiarthritic activity in CFA-induced Sprague-Dawley rat rheumatoid arthritis model assessed as tolerated weight on ipsilateral paw at 1 mg/kg, po measured at 15 mins by paw pressure test (reference value: 43.5 +/- 0.5 g); format: functional; outline: as §1
Rattus norvegicus [9] = test: Antiarthritic activity in CFA-induced Sprague-Dawley rat rheumatoid arthritis model assessed as increase in tolerated weight on ipsilateral paw at 10 mg/kg, po measured up to 75 mins by paw pressure test; format: functional, organism-based; outline: as §1
Rattus norvegicus [10] = test: Antiarthritic activity in CFA-induced Sprague-Dawley rat rheumatoid arthritis model assessed as tolerated weight on ipsilateral paw at 1 mg/kg, po measured up to 30 mins by paw pressure test (reference value: 43.5 +/- 0.5 g); format: functional; outline: as §1
Rattus norvegicus [11] = test: Antiarthritic activity in CFA-induced Sprague-Dawley rat rheumatoid arthritis model assessed as tolerated weight on ipsilateral paw at 10 mg/kg, po measured at 15 mins by paw pressure test (reference value: 43.5 +/- 0.5 g); format: functional; outline: as §1
Rattus norvegicus [12] = test: Antiarthritic activity in CFA-induced Sprague-Dawley rat rheumatoid arthritis model assessed as tolerated weight on ipsilateral paw at 10 mg/kg, po measured at 30 mins by paw pressure test (reference value: 43.5 +/- 0.5 g); format: functional; outline: as §1
Rattus norvegicus [13] = species: Rattus norvegicus; test: Change in pain threshold of contralateral paw of CFA-induced Sprague-Dawley rat rheumatoid arthritis model by paw pressure test; format: organism-based; details: in vivo; outline: as §1
Rattus norvegicus [14] = test: Antiarthritic activity in po dosed CFA-induced Sprague-Dawley rat rheumatoid arthritis model assessed as decrease in difference between weight burden on contralateral and ipsilateral paw measured up to 60 mins by incapacitance test; format: functional, organism-based
Rattus norvegicus [15] = test: Antiarthritic activity in CFA-induced Sprague-Dawley rat rheumatoid arthritis model assessed as decrease in difference between weight burden on contralateral and ipsilateral paw at 0.1 mg/kg, po measured up to 75 mins by incapacitance test; format: functional, organism-based
Rattus norvegicus [16] = test: Antiarthritic activity in CFA-induced Sprague-Dawley rat rheumatoid arthritis model assessed as difference between weight burden on contralateral and ipsilateral paw at 1 mg/kg, po measured at 15 to 30 mins by incapacitance test (reference value: 54.2 +/- 5.1 g); format: functional
Rattus norvegicus [17] = test: Antiarthritic activity in CFA-induced Sprague-Dawley rat rheumatoid arthritis model assessed as difference between weight burden on contralateral and ipsilateral paw at 10 mg/kg, po measured at 15 to 30 mins by incapacitance test (reference value: 54.2 +/- 5.1 g); format: functional
Carbonic anhydrase 2 [18] = target: T2, Carbonic anhydrase 2; test: Potency index, ratio of acetazolamide Ki to test compound Ki for recombinant human carbonic anhydrase-2
Outline: (§2)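 Recombinant human CA, made in house, in a stopped-flow CO₂ hydration assay. Conditions: 20 mM Hepes pH 7.5, 20 mM Na₂SO₄, 0.2 mM phenol red read at 557 nm, CO₂ 1.7-17 mM. Enzyme and inhibitor were preincubated 15 min at room temperature. Initial rates were corrected for the uncatalyzed rate. Ki came from nonlinear least squares, mean of three measurements. The ratio uses the acetazolamide Ki.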

Rattus norvegicus [19] = test: Antiarthritic activity in CFA-induced Sprague-Dawley rat rheumatoid arthritis model assessed as tolerated weight on ipsilateral paw at 0.1 mg/kg, po measured at 15 mins by paw pressure test (reference value: 43.5 +/- 0.5 g); format: functional; outline: as §1
Rattus norvegicus [20] = test: Antiarthritic activity in CFA-induced Sprague-Dawley rat rheumatoid arthritis model assessed as tolerated weight on ipsilateral paw at 0.1 mg/kg, po measured up to 30 mins by paw pressure test (reference value: 43.5 +/- 0.5 g); format: functional; outline: as §1
Rattus norvegicus [21] = test: Antiarthritic activity in CFA-induced Sprague-Dawley rat rheumatoid arthritis model assessed as increase in tolerated weight on ipsilateral paw at 0.1 mg/kg, po measured up to 45 mins by paw pressure test; format: functional, organism-based; outline: as §1
Rattus norvegicus [22] = test: Antiarthritic activity in CFA-induced Sprague-Dawley rat rheumatoid arthritis model assessed as tolerated weight on ipsilateral paw at 1 mg/kg, po measured at 30 mins by paw pressure test (reference value: 43.5 +/- 0.5 g); format: functional; outline: as §1
Rattus norvegicus [23] = test: Antiarthritic activity in CFA-induced Sprague-Dawley rat rheumatoid arthritis model assessed as increase in tolerated weight on ipsilateral paw at 1 mg/kg, po measured up to 60 mins by paw pressure test; format: functional, organism-based; outline: as §1
Rattus norvegicus [24] = test: Antiarthritic activity in CFA-induced Sprague-Dawley rat rheumatoid arthritis model assessed as increase in tolerated weight on ipsilateral paw at 10 mg/kg, po measured at 15 mins by paw pressure test; format: functional, organism-based; outline: as §1
Rattus norvegicus [25] = test: Antiarthritic activity in CFA-induced Sprague-Dawley rat rheumatoid arthritis model assessed as tolerated weight on ipsilateral paw at 10 mg/kg, po measured up to 30 mins by paw pressure test (reference value: 43.5 +/- 0.5 g); format: functional; outline: as §1
Rattus norvegicus [26] = test: Antiarthritic activity in CFA-induced Sprague-Dawley rat rheumatoid arthritis model assessed as difference between weight burden on contralateral and ipsilateral paw at 1 mg/kg, po measured at 30 mins by incapacitance test (reference value: 54.2 +/- 5.1 g); format: functional
Rattus norvegicus [27] = test: Antiarthritic activity in CFA-induced Sprague-Dawley rat rheumatoid arthritis model assessed as difference between weight burden on contralateral and ipsilateral paw at 10 mg/kg, po measured at 30 mins by incapacitance test (reference value: 54.2 +/- 5.1 g); format: functional
Rattus norvegicus [28] = test: Antiarthritic activity in CFA-induced Sprague-Dawley rat rheumatoid arthritis model assessed as decrease in difference between weight burden on contralateral and ipsilateral paw at 10 mg/kg, po measured up to 75 mins by incapacitance test; format: functional, organism-based
Carbonic anhydrase 1 [29] = target: T1, Carbonic anhydrase 1; test: Potency index, ratio of acetazolamide Ki to test compound Ki for recombinant human carbonic anhydrase-1; outline: as §2
Target sequence in this assay (P00915 2-261 limits assumed): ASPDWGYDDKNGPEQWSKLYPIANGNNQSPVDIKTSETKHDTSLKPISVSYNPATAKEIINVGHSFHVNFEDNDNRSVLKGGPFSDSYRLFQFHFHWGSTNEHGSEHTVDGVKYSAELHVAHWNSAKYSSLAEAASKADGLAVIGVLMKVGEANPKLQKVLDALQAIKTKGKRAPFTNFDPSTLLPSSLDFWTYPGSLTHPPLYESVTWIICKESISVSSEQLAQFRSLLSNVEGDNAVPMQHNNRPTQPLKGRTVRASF

Rattus norvegicus [30] = test: Antiarthritic activity in CFA-induced Sprague-Dawley rat rheumatoid arthritis model assessed as decrease in difference between weight burden on contralateral and ipsilateral paw at 10 mg/kg, po measured up to 60 mins by incapacitance test; format: functional, organism-based
Rattus norvegicus [31] = test: Antiarthritic activity in CFA-induced Sprague-Dawley rat rheumatoid arthritis model assessed as increase in tolerated weight on ipsilateral paw at 1 mg/kg, po measured at 60 mins by paw pressure test; format: functional, organism-based; outline: as §1
Rattus norvegicus [32] = test: Antiarthritic activity in CFA-induced Sprague-Dawley rat rheumatoid arthritis model assessed as difference between weight burden on contralateral and ipsilateral paw at 0.1 mg/kg, po measured at 15 to 30 mins by incapacitance test (reference value: 54.2 +/- 5.1 g); format: functional
Rattus norvegicus [33] = test: Antiarthritic activity in CFA-induced Sprague-Dawley rat rheumatoid arthritis model assessed as decrease in difference between weight burden on contralateral and ipsilateral paw at 0.1 mg/kg, po measured up to 45 mins by incapacitance test; format: functional, organism-based

Carbonic anhydrase 4, sequence (P22748 whole entry, the tested form may be a part): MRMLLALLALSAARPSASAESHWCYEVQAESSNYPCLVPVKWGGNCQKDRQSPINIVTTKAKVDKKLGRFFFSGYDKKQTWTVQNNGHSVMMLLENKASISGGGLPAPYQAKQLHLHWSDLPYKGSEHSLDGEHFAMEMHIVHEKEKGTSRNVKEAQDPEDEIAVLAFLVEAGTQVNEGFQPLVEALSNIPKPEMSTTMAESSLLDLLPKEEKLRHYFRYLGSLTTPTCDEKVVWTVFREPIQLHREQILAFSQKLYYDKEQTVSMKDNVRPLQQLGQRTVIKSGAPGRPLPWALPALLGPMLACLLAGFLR
Carbonic anhydrase 12, sequence (O43570 whole entry): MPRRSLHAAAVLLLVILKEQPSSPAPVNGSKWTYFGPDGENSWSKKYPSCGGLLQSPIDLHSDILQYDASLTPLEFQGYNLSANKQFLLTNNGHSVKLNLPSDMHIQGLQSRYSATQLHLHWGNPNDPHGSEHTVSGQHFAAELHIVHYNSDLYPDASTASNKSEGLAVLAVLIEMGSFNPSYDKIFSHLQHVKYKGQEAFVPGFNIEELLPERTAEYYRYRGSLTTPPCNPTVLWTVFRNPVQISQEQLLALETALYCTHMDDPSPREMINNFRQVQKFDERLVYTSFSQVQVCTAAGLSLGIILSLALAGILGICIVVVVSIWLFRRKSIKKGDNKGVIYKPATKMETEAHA

| Structure (SMILES) | pKi (Carbonic anhydrase 1 [5]) | pKi (Carbonic anhydrase 2 [6]) | pKi (Carbonic anhydrase 4) | pKi (Carbonic anhydrase 9) | pKi (Carbonic anhydrase 12) | Activity (Rattus norvegicus [9]) | Activity (Rattus norvegicus [13]) | Activity (Rattus norvegicus [26]) | Activity (Rattus norvegicus [27]) | also measured |
| --- | --- | --- | --- | --- | --- | --- | --- | --- | --- | --- |
| O=C(O)Cc1ccccc1Nc1c(Cl)cccc1Cl |  |  |  |  |  |  |  |  |  | Activity (Rattus norvegicus [1]): Active; Activity (Rattus norvegicus [2]): Active |
| CC(C(=O)O)c1cccc(C(=O)c2ccccc2)c1 (configuration not stated) |  |  |  |  |  |  |  |  |  | Activity (Rattus norvegicus [3]): Active; Activity (Rattus norvegicus [4]): Active |
| CC1=C(CC(=O)NCCc2ccc(S(N)(=O)=O)cc2)c2cc(F)ccc2/C1=C/c1ccc([S+](C)[O-])cc1 (configuration not stated) | 7.19 | 7.56 | 5.16 | 7.20 | 7.03 | Active | Non-Toxic |  |  | Activity (Rattus norvegicus [7]): Dose-dependent effect; Activity (Rattus norvegicus [8]): 55 g; Activity (Rattus norvegicus [10]): 55 g; Activity (Rattus norvegicus [11]): 62.5 g; Activity (Rattus norvegicus [12]): 64.2 g; Activity (Rattus norvegicus [14]): Dose-dependent effect; Activity (Rattus norvegicus [15]): inactive; Activity (Rattus norvegicus [16]): 22.3 g; Activity (Rattus norvegicus [17]): 8.6 g |
| CC(C(=O)NCCc1ccc(S(N)(=O)=O)cc1)c1cccc(C(=O)c2ccccc2)c1 (racemic) | 8.09 | 8.19 | 5.52 | 7.41 | 7.27 | Active | Non-Toxic | 36.8 g | 28.6 g | Ratio Ki (Carbonic anhydrase 2 [18]): 1.86; Activity (Rattus norvegicus [19]): 50 g; Activity (Rattus norvegicus [20]): 50 g; Activity (Rattus norvegicus [21]): Active; Activity (Rattus norvegicus [8]): 51.7 g; Activity (Rattus norvegicus [22]): 53.3 g; Activity (Rattus norvegicus [23]): Active; Activity (Rattus norvegicus [24]): Active; Activity (Rattus norvegicus [25]): 56.7 g; Activity (Rattus norvegicus [14]): Dose-dependent effect; Activity (Rattus norvegicus [28]): Active |
| CC(C(=O)NCCOc1ccc(S(N)(=O)=O)cc1)c1cccc(C(=O)c2ccccc2)c1 (racemic) | 7.67 | 8.17 | 7.11 | 7.12 | 8.07 |  |  |  |  | Ratio Ki (Carbonic anhydrase 1 [29]): 10 |
| COc1ccc2cc(C(C)C(=O)NCCc3ccc(S(N)(=O)=O)cc3)ccc2c1 (racemic) | 7.72 | 8.28 | 5.22 | 7.89 | 7.04 |  | Non-Toxic | 34.3 g | 29.3 g | Activity (Rattus norvegicus [7]): Dose-dependent effect; Activity (Rattus norvegicus [30]): Active |
| NS(=O)(=O)c1ccc(CCNC(=O)Cc2ccccc2Nc2c(Cl)cccc2Cl)cc1 | 7.16 | 7.36 | 5.06 | 7.36 | 7.04 | Active | Non-Toxic | 20.6 g | 14.7 g | Activity (Rattus norvegicus [19]): 52.5 g; Activity (Rattus norvegicus [21]): Active; Activity (Rattus norvegicus [22]): 56.7 g; Activity (Rattus norvegicus [12]): 66.3 g; Activity (Rattus norvegicus [31]): inactive; Activity (Rattus norvegicus [32]): 39 g; Activity (Rattus norvegicus [33]): Active |
